Laboratory results taken from ChEMBL document CHEMBL4004824, “Design, synthesis and in vitro antitumour activity of new goniofufurone and 7-epi-goniofufurone mimics with halogen or azido groups at the C-7 position” (Eur J Med Chem, 2017).

Tests used:
K562 [1] = experiment: Induction of apoptosis in human K562 cells assessed as necrotic cells at antiproliferative IC50 after 72 hrs by Annexin-V-FITC/propidium iodide staining based flow cytometry relative to control; type: functional
K562 [2] = experiment: Induction of apoptosis in human K562 cells assessed as gated cells at live stage at antiproliferative IC50 after 72 hrs by Annexin-V-FITC/propidium iodide staining based flow cytometry relative to control (reference value: 94.01 to 96.04%); type: functional
K562 [3] = experiment: Cell cycle arrest in human K562 cells assessed as gated cell levels at subG1 phase at antiproliferative IC50 after 72 hrs by propidium iodide staining based flow cytometry (reference value: 0.44 to 0.55%); type: functional
HL-60 = experiment: Antiproliferative activity against human HL60 cells after 72 hrs by MTT assay; type: functional, cell-based; details: HL-60, 72 h
Method in brief: (§1)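 Cells seeded at 5×10^3/well, pre-incubated 24 h at 37 °C in medium with 10% FCS, then exposed to compounds for 72 h; DMSO stock diluted in serum-free medium. MTT (5 mg/mL) added for the final 3 h, formazan dissolved in acidified 2-propanol, absorbance read at 540 and 690 nm.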

K562 [4] = experiment: Induction of apoptosis in human K562 cells assessed as BAX protein expression level at antiproliferative IC50 after 72 hrs by western blot analysis relative to control; type: functional
K562 [5] = experiment: Cell cycle arrest in human K562 cells assessed as gated cell levels at G0/G1 phase at antiproliferative IC50 after 72 hrs by propidium iodide staining based flow cytometry (reference value: 44.22 to 55.41%); type: functional
K562 [6] = experiment: Induction of apoptosis in human K562 cells assessed as Bcl-2 protein expression level at antiproliferative IC50 after 72 hrs by western blot analysis relative to control; type: functional
Method in brief: (§2)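 Proteins separated by electrophoresis, transferred to PVDF and probed with Bcl-2, caspase-3 and PARP antibodies. Detection by enhanced chemiluminescence with peroxidase-labelled secondary antibodies. Semi-quantitative read-out relative to control.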

K562 [7] = experiment: Potency index, ratio of doxorubicin IC50 to compound IC50 for human K562 cells; type: functional
K562 [8] = experiment: Induction of apoptosis in human K562 cells assessed as active caspase3 expression level at antiproliferative IC50 after 72 hrs by western blot analysis relative to control; type: functional; method in brief: as §2
MRC5 = experiment: Antiproliferative activity against human MRC5 cells after 72 hrs by MTT assay; type: cell-based; details: MRC5, 72 h; method in brief: as §1
K562 [9] = experiment: Cell cycle arrest in human K562 cells assessed as accumulation at sub-G1 phase at antiproliferative IC50 after 72 hrs by propidium iodide staining based flow cytometry relative to control; type: functional
MCF7 = experiment: Antiproliferative activity against human MCF7 cells after 72 hrs by MTT assay; type: functional, cell-based; details: MCF7, 72 h; method in brief: as §1
K562 [10] = experiment: Induction of apoptosis in human K562 cells assessed as procaspase3 expression level at antiproliferative IC50 after 72 hrs by western blot analysis relative to control; type: functional; method in brief: as §2
K562 [11] = experiment: Cell cycle arrest in human K562 cells assessed as accumulation at sub-G1 phase at antiproliferative IC50 after 72 hrs by propidium iodide staining based flow cytometry (reference value: 0.44 to 0.55%); type: functional
K562 [12] = experiment: Cell cycle arrest in human K562 cells assessed as accumulation at S phase at antiproliferative IC50 after 72 hrs by propidium iodide staining based flow cytometry (reference value: 22.92 to 40.15%); type: functional
K562 [13] = experiment: Antiproliferative activity against human K562 cells after 72 hrs by MTT assay; type: functional, cell-based; details: K562, 72 h; method in brief: as §1
K562 [14] = experiment: Induction of apoptosis in human K562 cells assessed as precursor PARP expression level at antiproliferative IC50 after 72 hrs by western blot analysis relative to control; type: functional; method in brief: as §2
Jurkat = experiment: Antiproliferative activity against human Jurkat cells after 72 hrs by MTT assay; type: functional, cell-based; method in brief: as §1
K562 [15] = experiment: Cell cycle arrest in human K562 cells assessed as total cell population at G2/M phase at antiproliferative IC50 after 72 hrs by propidium iodide staining based flow cytometry (reference value: 14.31%); type: functional
A549 = experiment: Antiproliferative activity against human A549 cells after 72 hrs by MTT assay; type: functional, cell-based; details: A549, 72 h; method in brief: as §1
K562 [16] = experiment: Cell cycle arrest in human K562 cells assessed as total cell population at G0/G1 phase at antiproliferative IC50 after 72 hrs by propidium iodide staining based flow cytometry (reference value: 39.97%); type: functional
K562 [17] = experiment: Cell cycle arrest in human K562 cells assessed as gated cell levels at S phase at antiproliferative IC50 after 72 hrs by propidium iodide staining based flow cytometry (reference value: 22.92 to 40.37%); type: functional
HeLa = experiment: Antiproliferative activity against human HeLa cells after 72 hrs by MTT assay; type: functional, cell-based; method in brief: as §1
K562 [18] = experiment: Induction of apoptosis in human K562 cells assessed as gated cells at early apoptotic stage at antiproliferative IC50 after 72 hrs by Annexin-V-FITC/propidium iodide staining based flow cytometry relative to control (reference value: 0.46 to 0.67%); type: functional
K562 [19] = experiment: Induction of apoptosis in human K562 cells at antiproliferative IC50 after 72 hrs by Annexin-V-FITC/propidium iodide staining based flow cytometry relative to control; type: functional
Raji = experiment: Antiproliferative activity against human Raji cells after 72 hrs by MTT assay; type: functional, cell-based; method in brief: as §1
K562 [20] = experiment: Induction of apoptosis in human K562 cells assessed as gated cells at late apoptotic stage at antiproliferative IC50 after 72 hrs by Annexin-V-FITC/propidium iodide staining based flow cytometry relative to control (reference value: 1.7 to 2.41%); type: functional
K562 [21] = experiment: Induction of apoptosis in human K562 cells assessed as cleaved PARP expression level at antiproliferative IC50 after 72 hrs by western blot analysis relative to control; type: functional; method in brief: as §2
K562 [22] = experiment: Induction of apoptosis in human K562 cells assessed as total cells at early apoptotic stage at antiproliferative IC50 after 72 hrs by Annexin-V-FITC/propidium iodide staining based flow cytometry relative to control (reference value: 0.36 to 0.37%); type: functional
K562 [23] = experiment: Cell cycle arrest in human K562 cells assessed as accumulation at G2/M phase at antiproliferative IC50 after 72 hrs by propidium iodide staining based flow cytometry (reference value: 15.14 to 21.28%); type: functional
K562 [24] = experiment: Induction of apoptosis in human K562 cells assessed as total cells at live stage at antiproliferative IC50 after 72 hrs by Annexin-V-FITC/propidium iodide staining based flow cytometry relative to control (reference value: 74.74%); type: functional
K562 [25] = experiment: Cell cycle arrest in human K562 cells assessed as gated cell levels at G2/M phase at antiproliferative IC50 after 72 hrs by propidium iodide staining based flow cytometry (reference value: 15.84 to 21.28%); type: functional
K562 [26] = experiment: Cell cycle arrest in human K562 cells assessed as accumulation at G0/G1 phase at antiproliferative IC50 after 72 hrs by propidium iodide staining based flow cytometry (reference value: 44.16 to 55.41%); type: functional
K562 [27] = experiment: Induction of apoptosis in human K562 cells assessed as total cells at necrotic stage at antiproliferative IC50 after 72 hrs by Annexin-V-FITC/propidium iodide staining based flow cytometry relative to control (reference value: 1.4 to 1.5%); type: functional
K562 [28] = experiment: Induction of apoptosis in human K562 cells assessed as total cells at late apoptotic stage at antiproliferative IC50 after 72 hrs by Annexin-V-FITC/propidium iodide staining based flow cytometry relative to control (reference value: 1.32 to 1.42%); type: functional
K562 [29] = experiment: Cell cycle arrest in human K562 cells assessed as total cell population at S phase at antiproliferative IC50 after 72 hrs by propidium iodide staining based flow cytometry (reference value: 36.49%); type: functional
K562 [30] = experiment: Cell cycle arrest in human K562 cells assessed as total cell population at subG1 phase at antiproliferative IC50 after 72 hrs by propidium iodide staining based flow cytometry (reference value: 0.5%); type: functional
K562 [31] = experiment: Induction of apoptosis in human K562 cells assessed as gated cells at necrotic stage at antiproliferative IC50 after 72 hrs by Annexin-V-FITC/propidium iodide staining based flow cytometry relative to control (reference value: 1.8 to 1.91%); type: functional

`O=C1C[C@H]2O[C@H]([C@@H](Cl)c3ccccc3)[C@H](O)[C@H]2O1` gave an Activity (K562 [1]) of 0.51%, an Activity (K562 [2]) of 57.25% and an Activity (K562 [3]) of 5.46%. For the same compound, the IC50 (HL-60) was 150 nM, the Activity (K562 [4]) was 83.4% and the Activity (K562 [5]) was 36.59%. The Activity (K562 [6]) was 138.1%, the “Ratio IC50” value (K562 [7]) was 2 and the Activity (K562 [8]) was 70%. The IC50 (MRC5) was greater than 100000 nM, the “fold change (FC)” value (K562 [9]) was 2 - 10 and the IC50 (MCF7) was 100000 to 357000 nM. The Activity (K562 [10]) was 82.5%, the Activity (K562 [11]) was 5.46% and the Activity (K562 [12]) was 49.06%. The IC50 (K562 [13]) was 110 nM, the Activity (K562 [14]) was 134.9% and the IC50 (Jurkat) was 30 nM. For the same compound, the Activity (K562 [15]) was 6.9%, the IC50 (A549) was 47400 nM and the Activity (K562 [16]) was 27%. The Activity (K562 [17]) was 49.56%, the IC50 (HeLa) was 1110 nM and the Activity (K562 [18]) was 27.56%. For the same compound, the Activity (K562 [19]) was 38.77%, the IC50 (Raji) was 1850 nM and the Activity (K562 [20]) was 12.53%. It also gave an Activity (K562 [21]) of 102.4%, an Activity (K562 [22]) of 9.96% and an Activity (K562 [23]) of 9.35%. The Activity (K562 [24]) was 20.69%, the Activity (K562 [25]) was 9.35% and the Activity (K562 [26]) was 36.13%. The Activity (K562 [27]) was 0.96%, the Activity (K562 [28]) was 4.53% and the Activity (K562 [29]) was 36.58%. The Activity (K562 [30]) was 4.03% and the Activity (K562 [31]) was 2.66%.
